According to ChEMBL document CHEMBL1129264, “Mercaptoacyl dipeptides as orally active dual inhibitors of angiotensin-converting enzyme and neutral endopeptidase” (1996):

Assays:
Assay type in all cases: organism-based
[1] = target: T1, Angiotensin-converting enzyme (Rattus norvegicus) (UniProt P47820); assay: Compound was tested for plasma inhibition of Angiotensin I converting enzyme activity in the conscious rat. Expressed as Inhibition of AI pressor response at 2 hr at a dose of 12.4 mg/kg po; set-up: dose 12.4 mg/kg
T1 sequence (whole entry): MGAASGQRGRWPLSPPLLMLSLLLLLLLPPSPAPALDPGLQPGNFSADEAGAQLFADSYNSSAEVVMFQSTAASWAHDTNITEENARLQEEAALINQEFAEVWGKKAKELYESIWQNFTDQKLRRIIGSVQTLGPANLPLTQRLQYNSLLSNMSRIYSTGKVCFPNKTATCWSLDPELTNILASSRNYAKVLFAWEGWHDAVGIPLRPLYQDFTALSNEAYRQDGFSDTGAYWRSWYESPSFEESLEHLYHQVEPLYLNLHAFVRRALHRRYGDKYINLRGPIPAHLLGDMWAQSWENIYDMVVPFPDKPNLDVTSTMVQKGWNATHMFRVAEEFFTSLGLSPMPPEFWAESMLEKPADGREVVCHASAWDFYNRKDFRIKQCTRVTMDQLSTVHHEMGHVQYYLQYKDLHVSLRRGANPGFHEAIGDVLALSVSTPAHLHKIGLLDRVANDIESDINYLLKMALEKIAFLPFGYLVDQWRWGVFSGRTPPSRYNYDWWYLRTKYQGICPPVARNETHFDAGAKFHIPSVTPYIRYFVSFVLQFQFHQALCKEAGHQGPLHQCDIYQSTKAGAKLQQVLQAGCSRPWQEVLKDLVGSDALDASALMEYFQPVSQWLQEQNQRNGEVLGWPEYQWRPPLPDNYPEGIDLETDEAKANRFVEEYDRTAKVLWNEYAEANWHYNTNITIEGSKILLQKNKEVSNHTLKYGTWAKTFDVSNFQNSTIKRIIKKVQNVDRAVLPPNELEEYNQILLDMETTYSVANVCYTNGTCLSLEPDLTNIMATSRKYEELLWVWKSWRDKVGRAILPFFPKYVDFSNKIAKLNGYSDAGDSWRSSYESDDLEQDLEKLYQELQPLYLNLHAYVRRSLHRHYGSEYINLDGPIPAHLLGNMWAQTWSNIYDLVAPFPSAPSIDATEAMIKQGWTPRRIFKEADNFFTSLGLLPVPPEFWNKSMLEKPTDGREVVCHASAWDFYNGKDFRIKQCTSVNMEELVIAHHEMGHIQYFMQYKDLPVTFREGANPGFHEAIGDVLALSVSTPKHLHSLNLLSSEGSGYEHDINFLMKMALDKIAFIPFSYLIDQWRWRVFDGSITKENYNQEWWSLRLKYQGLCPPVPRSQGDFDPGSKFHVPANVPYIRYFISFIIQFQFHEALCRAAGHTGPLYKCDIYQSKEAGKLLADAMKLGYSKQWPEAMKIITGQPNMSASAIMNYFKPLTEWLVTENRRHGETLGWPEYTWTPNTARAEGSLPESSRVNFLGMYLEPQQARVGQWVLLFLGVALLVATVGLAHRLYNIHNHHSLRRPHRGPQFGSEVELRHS
Method in brief: (§1)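 Male conscious normotensive Sprague-Dawley rats (275-390 g), given femoral arterial and venous catheters under methohexital sodium (75 mg/kg ip) anesthesia. Next day, pressor responses to three angiotensin-I challenges (300 ng/kg iv) recorded by direct arterial pressure. Compound then dosed orally, and AI challenge repeated at set times. Each post-dose response compared with the mean of the three baseline responses, giving % inhibition.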

[2] = target: T1, Angiotensin-converting enzyme (Rattus norvegicus); assay: Compound was tested for plasma inhibition of Angiotensin I converting enzyme activity in the conscious rat. Expressed as Inhibition of AI pressor response at 1 hr at a dose of 12.4 mg/kg po; set-up: dose 12.4 mg/kg; method in brief: as §1
[3] = target: T1, Angiotensin-converting enzyme (Rattus norvegicus); assay: Compound was tested for plasma inhibition of Angiotensin I converting enzyme activity in the conscious rat. Expressed as Inhibition of AI pressor response at 4 hr at a dose of 12.4 mg/kg po; set-up: dose 12.4 mg/kg; method in brief: as §1
[4] = target: T1, Angiotensin-converting enzyme (Rattus norvegicus); assay: Compound was tested for plasma inhibition of Angiotensin I converting enzyme activity in the conscious rat. Expressed as Inhibition of AI pressor response at 6 hr at a dose of 12.4 mg/kg po; set-up: dose 12.4 mg/kg
Method in brief: (§2)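 Male conscious normotensive Sprague-Dawley rats (275-390 g), prepared under methohexital sodium (75 mg/kg ip) with femoral arterial and venous catheters. The next day, pressor responses to three angiotensin-I challenges (300 ng/kg iv) were recorded. Compound was then given orally and angiotensin-I challenges were repeated at set times. Percent inhibition is relative to the mean of the three baseline responses.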

[5] = target: T1, Angiotensin-converting enzyme (Rattus norvegicus); assay: Compound was tested for plasma inhibition of Angiotensin I converting enzyme activity in the conscious rat. Expressed as Inhibition of AI pressor response at 1 hr at a dose of 13.1 mg/kg po; set-up: dose 13.1 mg/kg; method in brief: as §1
[6] = target: T1, Angiotensin-converting enzyme (Rattus norvegicus); assay: Compound was tested for plasma inhibition of Angiotensin I converting enzyme activity in the conscious rat. Expressed as Inhibition of AI pressor response at 2 hr at a dose of 13.1 mg/kg po; set-up: dose 13.1 mg/kg; method in brief: as §1
[7] = target: T1, Angiotensin-converting enzyme (Rattus norvegicus); assay: Compound was tested for plasma inhibition of Angiotensin I converting enzyme activity in the conscious rat. Expressed as Inhibition of AI pressor response at 6 hr at a dose of 13.1 mg/kg po; set-up: dose 13.1 mg/kg; method in brief: as §2
[8] = target: T1, Angiotensin-converting enzyme (Rattus norvegicus); assay: Compound was tested for plasma inhibition of Angiotensin I converting enzyme activity in the conscious rat. Expressed as Inhibition of AI pressor response at 4 hr at a dose of 13.1 mg/kg po; set-up: dose 13.1 mg/kg; method in brief: as §2
[9] = target: T1, Angiotensin-converting enzyme (Rattus norvegicus); assay: Compound was tested for plasma inhibition of Angiotensin I converting enzyme activity in the conscious rat. Expressed as Inhibition of AI pressor response at 1 hr at a dose of 10 mg/kg po; set-up: dose 10 mg/kg; method in brief: as §1
[10] = target: T1, Angiotensin-converting enzyme (Rattus norvegicus); assay: Compound was tested for plasma inhibition of Angiotensin I converting enzyme activity in the conscious rat. Expressed as Inhibition of AI pressor response at 6 hr at a dose of 10 mg/kg po; set-up: dose 10 mg/kg; method in brief: as §2
[11] = target: T1, Angiotensin-converting enzyme (Rattus norvegicus); assay: Compound was tested for plasma inhibition of Angiotensin I converting enzyme activity in the conscious rat. Expressed as Inhibition of AI pressor response at 4 hr at a dose of 10 mg/kg po; set-up: dose 10 mg/kg; method in brief: as §1
[12] = target: T1, Angiotensin-converting enzyme (Rattus norvegicus); assay: Compound was tested for plasma inhibition of Angiotensin I converting enzyme activity in the conscious rat. Expressed as Inhibition of AI pressor response at 2 hr at a dose of 10 mg/kg po; set-up: dose 10 mg/kg; method in brief: as §1
[13] = target: T1, Angiotensin-converting enzyme (Rattus norvegicus); assay: Compound was tested for plasma inhibition of Angiotensin I converting enzyme activity in the conscious rat. Expressed as Inhibition of AI pressor response at 2 hr at a dose of 12.8 mg/kg po; set-up: dose 12.8 mg/kg; method in brief: as §1
[14] = target: T1, Angiotensin-converting enzyme (Rattus norvegicus); assay: Compound was tested for plasma inhibition of Angiotensin I converting enzyme activity in the conscious rat. Expressed as Inhibition of AI pressor response at 6 hr at a dose of 12.8 mg/kg po; set-up: dose 12.8 mg/kg; method in brief: as §2
[15] = target: T1, Angiotensin-converting enzyme (Rattus norvegicus); assay: Compound was tested for plasma inhibition of Angiotensin I converting enzyme activity in the conscious rat. Expressed as Inhibition of AI pressor response at 1 hr at a dose of 12.8 mg/kg po; set-up: dose 12.8 mg/kg; method in brief: as §1
[16] = target: T1, Angiotensin-converting enzyme (Rattus norvegicus); assay: Compound was tested for plasma inhibition of Angiotensin I converting enzyme activity in the conscious rat. Expressed as Inhibition of AI pressor response at 4 hr at a dose of 12.8 mg/kg po; set-up: dose 12.8 mg/kg; method in brief: as §1
[17] = target: T1, Angiotensin-converting enzyme (Rattus norvegicus); assay: Compound was tested for plasma inhibition of Angiotensin I converting enzyme activity in the conscious rat. Expressed as Inhibition of AI pressor response at 6 hr at a dose of 14.3 mg/kg po; set-up: dose 14.3 mg/kg; method in brief: as §2
[18] = target: T1, Angiotensin-converting enzyme (Rattus norvegicus); assay: Compound was tested for plasma inhibition of Angiotensin I converting enzyme activity in the conscious rat. Expressed as Inhibition of AI pressor response at 1 hr at a dose of 14.3 mg/kg po; set-up: dose 14.3 mg/kg; method in brief: as §1
[19] = target: T1, Angiotensin-converting enzyme (Rattus norvegicus); assay: Compound was tested for plasma inhibition of Angiotensin I converting enzyme activity in the conscious rat. Expressed as Inhibition of AI pressor response at 4 hr at a dose of 14.3 mg/kg po; set-up: dose 14.3 mg/kg; method in brief: as §2
[20] = target: T1, Angiotensin-converting enzyme (Rattus norvegicus); assay: Compound was tested for plasma inhibition of Angiotensin I converting enzyme activity in the conscious rat. Expressed as Inhibition of AI pressor response at 2 hr at a dose of 14.3 mg/kg po; set-up: dose 14.3 mg/kg; method in brief: as §1

CC(=O)S[C@@H](C(=O)NC1(C(=O)N[C@@H](Cc2ccc(O)cc2)C(=O)OCC(C)C)CCCC1)C(C)C
inhibition [1]: 77%
inhibition [2]: 76%
inhibition [3]: 69%
inhibition [4]: 20%

CCCCOC(=O)[C@H](Cc1ccc(O)cc1)NC(=O)C1(NC(=O)[C@H](SC(=O)COC)C(C)C)CCCC1
inhibition [5]: 76%
inhibition [6]: 75%
inhibition [7]: 54%
inhibition [8]: 58%

CCOC(=O)[C@H](CCc1ccccc1)N[C@H]1CCc2ccccc2N(CC(=O)O)C1=O
inhibition [9]: 100%
inhibition [10]: 16%
inhibition [11]: 39%
inhibition [12]: 77%

CCCCCCOC(=O)[C@H](Cc1ccc(O)cc1)NC(=O)C1(NC(=O)[C@H](SC(C)=O)C(C)C)CCCC1
inhibition [5]: 64%
inhibition [6]: 78%
inhibition [7]: 16%
inhibition [8]: 61%

CCOC(=O)[C@H](Cc1ccc(O)cc1)NC(=O)C1(NC(=O)[C@H](SC(=O)CN(C)C)C(C)C)CCCC1
inhibition [13]: 63%
inhibition [14]: 18%
inhibition [15]: 70%
inhibition [16]: 35%

COC(=O)[C@H](Cc1ccc(O)cc1)NC(=O)C1(NC(=O)[C@H](SC(C)=O)C(C)C)CCCC1
inhibition [9]: 76%
inhibition [10]: 14%
inhibition [11]: 25%
inhibition [12]: 72%

CCCCOC(=O)[C@H](Cc1ccc(OC)cc1)NC(=O)C1(NC(=O)[C@H](SC(C)=O)C(C)C)CCCC1
inhibition [13]: 70%
inhibition [14]: 58%
inhibition [15]: 75%
inhibition [11]: 65%

CC(=O)S[C@@H](C(=O)NC1(C(=O)N[C@@H](Cc2ccc(O)cc2)C(=O)OCc2ccccc2)CCCC1)C(C)C
inhibition [5]: 72%
inhibition [6]: 74%
inhibition [7]: 28%
inhibition [8]: 54%

CCOC(=O)[C@H](Cc1ccc(OC(=O)c2ccccc2)cc1)NC(=O)C1(NC(=O)[C@H](SC(C)=O)C(C)C)CCCC1
inhibition [17]: 10%
inhibition [18]: 45%
inhibition [19]: 36%
inhibition [20]: 30%
